Values after ≈ are worked out from the molar mass of the structure shown.
Experiments:
Assay type in all cases: functional
Staphylococcus aureus [1] = assay: Antibacterial activity against constitutive macrolide-lincosamide-streptogramin B resistant Staphylococcus aureus by agar microdilution method
Method in brief: (§1)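 Agar microdilution per NCCLS guidelines; MIC reported in μg/mL; differences treated as significant only when more than a factor of 2 (one dilution) apart.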

Haemophilus influenzae = assay: Antibacterial activity against Haemophilus influenzae by agar microdilution method
Method in brief: (§2)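 MIC by agar microdilution following NCCLS guidelines. Values in μg/mL. Only differences of more than one twofold dilution were treated as significant. Ery-S denotes erythromycin-susceptible strains.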

Streptococcus pneumoniae [2] = assay: Antibacterial activity against constitutive macrolide-lincosamide-streptogramin B resistant Streptococcus pneumoniae by agar microdilution method; method in brief: as §1
Streptococcus pneumoniae [3] = assay: Antibacterial activity against erythromycin-susceptible Streptococcus pneumoniae by agar microdilution method; method in brief: as §2
Streptococcus pyogenes [4] = assay: Antibacterial activity against efflux mediated macrolide resistant Streptococcus pyogenes by agar microdilution method; method in brief: as §1
Streptococcus pyogenes [5] = assay: Antibacterial activity against inducibly macrolide-lincosamide-streptogramin B resistant Streptococcus pyogenes by agar microdilution method; method in brief: as §1
Staphylococcus aureus [6] = assay: Antibacterial activity against efflux mediated macrolide resistant Staphylococcus aureus by agar microdilution method; method in brief: as §1
Staphylococcus aureus [7] = assay: Antibacterial activity against erythromycin-susceptible Staphylococcus aureus by agar microdilution method; method in brief: as §2
Moraxella catarrhalis = assay: Antibacterial activity against Moraxella catarrhalis by agar microdilution method; method in brief: as §2
Staphylococcus aureus [8] = assay: Antibacterial activity against inducibly macrolide-lincosamide-streptogramin B resistant Staphylococcus aureus by agar microdilution method; method in brief: as §1
Streptococcus pneumoniae [9] = assay: Antibacterial activity against efflux mediated macrolide resistant Streptococcus pneumoniae by agar microdilution method; method in brief: as §1
Streptococcus pyogenes [10] = assay: Antibacterial activity against constitutive macrolide-lincosamide-streptogramin B resistant Streptococcus pyogenes by agar microdilution method; method in brief: as §1
Streptococcus pyogenes [11] = assay: Antibacterial activity against erythromycin-susceptible Streptococcus pyogenes by agar microdilution method; method in brief: as §2

Structure (SMILES)	MIC (Staphylococcus aureus [1]) [µg/mL]	MIC (Haemophilus influenzae) [µg/mL]	MIC (Streptococcus pneumoniae [2]) [µg/mL]	MIC (Streptococcus pneumoniae [3]) [µg/mL]	MIC (Streptococcus pyogenes [4]) [µg/mL]	MIC (Streptococcus pyogenes [5]) [µg/mL]	MIC (Staphylococcus aureus [6]) [µg/mL]	MIC (Staphylococcus aureus [7]) [µg/mL]	MIC (Moraxella catarrhalis) [µg/mL]	MIC (Staphylococcus aureus [8]) [µg/mL]	MIC (Streptococcus pneumoniae [9]) [µg/mL]	MIC (Streptococcus pyogenes [10]) [µg/mL]	MIC (Streptococcus pyogenes [11]) [µg/mL]
CC[C@@H]1OC(=O)[C@H](C)[C@@H](O[C@@H]2C[C@](C)(OC)[C@H](O)[C@@H](C)O2)[C@@H](C)[C@@H](O[C@@H]2O[C@H](C)C[C@H](N(C)C)[C@H]2O)[C@](C)(O)C[C@@H](C)CN(C)[C@H](C)[C@@H](O)[C@]1(C)O	> 64	1 (≈ 1.34 µM)	> 64	≤ 0.125	16 (≈ 21.4 µM)	> 64	32 (≈ 42.7 µM)	1 (≈ 1.34 µM)	0.25 (≈ 0.334 µM)	> 64	8 (≈ 10.7 µM)	> 64	≤ 0.125
CC[C@H]1OC(=O)[C@@H](C)[C@H](O[C@@H]2C[C@](C)(OC)[C@H](OC(=O)CNCCCNCCNc3cc4c(=O)c(C(=O)O)cn(C5CC5)c4cc3Cl)[C@@H](C)O2)[C@H](C)[C@H](O[C@H]2O[C@@H](C)C[C@@H](N(C)C)[C@@H]2O)[C@@](C)(O)C[C@H](C)CN(C)[C@@H](C)[C@H](O)[C@@]1(C)O	> 64	0.5 (≈ 0.428 µM)		≤ 0.125			0.25 (≈ 0.214 µM)	≤ 0.125	≤ 0.125	0.25 (≈ 0.214 µM)			≤ 0.125
CC[C@H]1OC(=O)[C@@H](C)[C@H](O[C@H]2C[C@@](C)(OC)[C@@H](OC(=O)CN)[C@H](C)O2)[C@@H](C)[C@H](O[C@H]2O[C@@H](C)C[C@@H](N(C)C)[C@@H]2O)[C@@](C)(O)C[C@H](C)CN(C)[C@@H](C)[C@@H]2OC(=O)O[C@@]12C	> 64	> 64	> 64	≤ 0.125	> 64	32 (≈ 38.5 µM)	> 64	32 (≈ 38.5 µM)	> 64	> 64	32 (≈ 38.5 µM)	> 64	≤ 0.125
CCC1OC(=O)[C@H](C)[C@@H](O[C@H]2C[C@@](C)(OC)[C@@H](OC(=O)CNCCSc3cnc4ccccc4n3)[C@H](C)O2)C(C)[C@@H](O[C@@H]2O[C@H](C)C[C@H](N(C)C)[C@H]2O)[C@](C)(O)C[C@@H](C)CN(C)[C@H](C)[C@@H](O)[C@]1(C)O (single isomer, unassigned)	> 64	4 (≈ 4.02 µM)	16 (≈ 16.1 µM)	≤ 0.125	0.25 (≈ 0.251 µM)	4 (≈ 4.02 µM)	2 (≈ 2.01 µM)	2 (≈ 2.01 µM)	1 (≈ 1.01 µM)	0.5 (≈ 0.503 µM)		16 (≈ 16.1 µM)	≤ 0.125
CCC1OC(=O)[C@H](C)[C@@H](O[C@H]2C[C@@](C)(OC)[C@@H](OC(=O)CNC(=O)CNC(=O)CSc3cnc4ccccc4n3)[C@H](C)O2)C(C)[C@@H](O[C@@H]2O[C@H](C)C[C@H](N(C)C)[C@H]2O)[C@](C)(O)C[C@@H](C)CN(C)[C@H](C)[C@@H](O)[C@]1(C)O (single isomer, unassigned)	> 64	4 (≈ 3.75 µM)	16 (≈ 15 µM)	≤ 0.125	0.25 (≈ 0.235 µM)	4 (≈ 3.75 µM)	2 (≈ 1.88 µM)	1 (≈ 0.939 µM)	4 (≈ 3.75 µM)	0.5 (≈ 0.469 µM)		16 (≈ 15 µM)	0.25 (≈ 0.235 µM)
CCC1OC(=O)[C@H](C)[C@@H](O[C@H]2C[C@@](C)(OC)[C@@H](OC(=O)CNC(=O)CCNCCNc3cc4c(cc3F)c(=O)c(C(=O)O)cn4C3CC3)[C@H](C)O2)C(C)[C@@H](O[C@@H]2O[C@H](C)C[C@H](N(C)C)[C@H]2O)[C@](C)(O)C[C@@H](C)CN(C)[C@H](C)[C@@H](O)[C@]1(C)O (single isomer, unassigned)	> 64	4 (≈ 3.43 µM)	4 (≈ 3.43 µM)	≤ 0.125	2 (≈ 1.72 µM)	1 (≈ 0.858 µM)	2 (≈ 1.72 µM)	0.25 (≈ 0.215 µM)	1 (≈ 0.858 µM)	8 (≈ 6.86 µM)	1 (≈ 0.858 µM)	4 (≈ 3.43 µM)	≤ 0.125
CCC1OC(=O)[C@H](C)[C@@H](O[C@H]2C[C@@](C)(OC)[C@@H](OC(=O)CNCCNC(=O)CSc3cnc4ccccc4n3)[C@H](C)O2)C(C)[C@@H](O[C@@H]2O[C@H](C)C[C@H](N(C)C)[C@H]2O)[C@](C)(O)C[C@@H](C)CN(C)[C@H](C)[C@@H](O)[C@]1(C)O (single isomer, unassigned)	> 64	8 (≈ 7.61 µM)	8 (≈ 7.61 µM)	≤ 0.125		1 (≈ 0.951 µM)	1 (≈ 0.951 µM)	8 (≈ 7.61 µM)	8 (≈ 7.61 µM)	0.25 (≈ 0.238 µM)		8 (≈ 7.61 µM)	≤ 0.125
CCC1OC(=O)[C@H](C)[C@@H](O[C@H]2C[C@@](C)(OC)[C@@H](OC(=O)CNCCCNCCNc3cc4c(cc3F)c(=O)c(C(=O)O)cn4C3CC3)[C@H](C)O2)C(C)[C@@H](O[C@@H]2O[C@H](C)C[C@H](N(C)C)[C@H]2O)[C@](C)(O)C[C@@H](C)CN(C)[C@H](C)[C@@H](O)[C@]1(C)O (single isomer, unassigned)	> 64	1 (≈ 0.868 µM)	0.5 (≈ 0.434 µM)	≤ 0.125	0.5 (≈ 0.434 µM)	0.25 (≈ 0.217 µM)	0.5 (≈ 0.434 µM)	≤ 0.125	0.25 (≈ 0.217 µM)	1 (≈ 0.868 µM)		1 (≈ 0.868 µM)	≤ 0.125
CCC1OC(=O)[C@H](C)[C@@H](O[C@H]2C[C@@](C)(OC)[C@@H](OC(=O)CNC(=O)CSc3cnc4ccccc4n3)[C@H](C)O2)C(C)[C@@H](O[C@@H]2O[C@H](C)C[C@H](N(C)C)[C@H]2O)[C@](C)(O)C[C@@H](C)CN(C)[C@H](C)[C@@H](O)[C@]1(C)O (single isomer, unassigned)	> 64	8 (≈ 7.93 µM)	16 (≈ 15.9 µM)	≤ 0.125	0.5 (≈ 0.496 µM)	8 (≈ 7.93 µM)	8 (≈ 7.93 µM)	4 (≈ 3.97 µM)	16 (≈ 15.9 µM)	1 (≈ 0.992 µM)	0.25 (≈ 0.248 µM)	32 (≈ 31.7 µM)	≤ 0.125
CC[C@H]1OC(=O)[C@H](C)C(=O)[C@H](C)[C@@H](O[C@@H]2O[C@H](C)C[C@H](N(C)C)[C@H]2O)[C@](C)(OCC=Cc2cnc3ccccc3c2)C[C@@H](C)C(=O)[C@H](C)[C@H]2NC(=O)O[C@@]21C [CETHROMYCIN]	> 64	1 (≈ 1.31 µM)		≤ 0.125			0.25 (≈ 0.326 µM)	≤ 0.125	≤ 0.125	0.25 (≈ 0.326 µM)		1 (≈ 1.31 µM)	≤ 0.125
O=C(O)c1cn(C2CC2)c2cc(N3CCNCC3)c(F)cc2c1=O [CIPROFLOXACIN]		≤ 0.125	0.25 (≈ 0.754 µM)	≤ 0.125	≤ 0.125	0.25 (≈ 0.754 µM)		≤ 0.125	≤ 0.125		0.25 (≈ 0.754 µM)	0.5 (≈ 1.51 µM)	2 (≈ 6.04 µM)
CC[C@H]1OC(=O)[C@H](C)C(=O)[C@H](C)[C@@H](O[C@@H]2O[C@H](C)C[C@H](N(C)C)[C@H]2O)[C@](C)(OC)C[C@@H](C)C(=O)[C@H](C)[C@H]2N(CCCCn3cnc(-c4cccnc4)c3)C(=O)O[C@]12C [TELITHROMYCIN]	> 64	1 (≈ 1.23 µM)		≤ 0.125	0.25 (≈ 0.308 µM)		0.25 (≈ 0.308 µM)	≤ 0.125	≤ 0.125	0.5 (≈ 0.616 µM)	0.5 (≈ 0.616 µM)	8 (≈ 9.85 µM)	≤ 0.125

From ChEMBL document CHEMBL3763128, “Synthesis and antibacterial evaluation of novel 4″-glycyl linked quinolyl-azithromycins with potent activity against macrolide-resistant pathogens” (2016)
